# TbMetRS inhib = blocks T. brucei methionyl-tRNA synthetase activity | inhibition, % at 11.9 µM | purified T. brucei MetRS, ATP depletion, Kinase-Glo luminescence | 360,000 compounds, 0.4% hits;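 active = inhibition above a per-plate cutoff of the control wells' mean inhibition plus 3 SD, cut at about 5.5% in these data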;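 note: 0% = DMSO wells median and 100% = median of wells with control inhibitor compound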
#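 Assay system: T. brucei methionyl-tRNA synthetase, purified | Medium: HEPES buffer with MgCl2, KCl, DTT, spermine, BSA, pyrophosphatase | Compound: 11.9 µM single point | Incubation: 15 min enzyme-compound preincubation, 2 h reaction, 10 min detection, 25 °C | Measured by: Kinase-Glo luciferase luminescence reporting remaining unconsumed ATP | Measure: % inhibition normalized to control-well medians | Replication: Singlicate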
# UBC9 SUMO inh = blocks human SUMOylation mediated by UBC9 | 290,000 compounds, 0.36% hits | inhibition, % at 35 µM | AID 2006 | HTRF SUMOylation assay, SAE1/SAE2 + UBC9, in vitro | P63279; in the data active = inhibition above about 50%, passing the limit was not always enough
# Target sequence (P63279 whole entry, looked up): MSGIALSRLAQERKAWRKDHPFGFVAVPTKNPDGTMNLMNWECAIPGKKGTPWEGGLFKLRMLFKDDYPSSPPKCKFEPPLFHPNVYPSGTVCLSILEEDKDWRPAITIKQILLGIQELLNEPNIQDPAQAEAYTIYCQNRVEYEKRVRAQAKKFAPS
# p47phox inh = inhibitors of human p47phox binding. P14598. p47phox/p22phox peptide binding, fluorescence polarization, 2 h. inhibition, % at 24.7 µM. 220,000 compounds, 0.53% hits. AID 1274;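 note: 0% = p47phox with labelled peptide and 100% = labelled peptide alone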
# Target sequence (P14598 whole entry, looked up): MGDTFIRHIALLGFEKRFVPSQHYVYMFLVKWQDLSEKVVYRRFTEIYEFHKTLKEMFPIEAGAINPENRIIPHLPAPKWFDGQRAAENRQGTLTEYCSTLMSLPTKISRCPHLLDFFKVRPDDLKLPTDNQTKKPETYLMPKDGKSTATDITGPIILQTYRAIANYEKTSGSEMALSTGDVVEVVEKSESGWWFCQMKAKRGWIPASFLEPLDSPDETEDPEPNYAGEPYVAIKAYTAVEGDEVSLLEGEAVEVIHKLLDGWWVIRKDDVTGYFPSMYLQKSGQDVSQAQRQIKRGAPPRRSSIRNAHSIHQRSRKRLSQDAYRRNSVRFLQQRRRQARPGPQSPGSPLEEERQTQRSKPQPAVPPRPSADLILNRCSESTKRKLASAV
# 14-3-3 Bad inh = disrupts binding of bovine 14-3-3 zeta to phospho-Bad peptide | AID 781 | P63103 | 220,000 compounds, 0.71% hits | inhibition, % at 21.7 µM | TR-FRET 14-3-3zeta/Dy647-pBad peptide displacement, 1 h;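 active = inhibition above about 70%, limit read from the data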;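 note: 0% = full 14-3-3 plus peptide FRET controls and 100% = background without 14-3-3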
# eIF4E-4G inh = inhibitors of eIF4E and eIF4G interaction in translation initiation; P63073+Q04637; TR-FRET eIF4E-eIF4GI(517-606) binding, 2 h; AID 782; inhibition, % at 21.7 µM; 220,000 compounds, 0.37% hits;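 note: 0% = full FRET control wells and 100% = background wells lacking eIF4GI fragment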
# p97 ATPase inh = inhibitors of human p97 ATPase. AID 1481. 220,000 compounds, 0.42% hits. recombinant p97 ATPase, Kinase-Glo ATP luminescence, 3 h. P55072. inhibition, % at 8 µM; in the data active = inhibition above about 15%;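 note: 0% = DMSO vehicle and 100% = wells lacking enzyme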
# * marks the source's active call; other numbers are inactive results; . = no result given; + = active, no number; [ ] = dose if it differs, or a comment. Only some compounds are listed: those with a hit (about 1.6% of all), similar ones and a draw of the others.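 Rule for the calls, unless noted: active = inhibition above about 30% (limit read from the data); inactive = the rest.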
SMILES,TbMetRS inhib,UBC9 SUMO inh,p47phox inh,14-3-3 Bad inh,eIF4E-4G inh,p97 ATPase inh
COc1ccc2[nH]c3nc(SCC(=O)Nc4cccc(NC(C)=O)c4)nnc3c2c1,3.6,-2.8,.,.,.,.
COc1cccc(C(C)(O)c2nc(-c3cnn(C)c3)cs2)c1 (centres undefined),-0.1,.,.,.,.,.
CC1=NN(c2nc(-c3ccc(F)cc3)cs2)C(=O)C1,0.6,-7.3,-37.5,-11.9,5.1,7.0
CC1C(=O)OC2C1CCC1(C)C3(C)C(=O)C=CC213 (centres undefined),0.2,.,.,.,.,.
O=C(c1ccc(NC2=NC3CS(=O)(=O)CC3S2)cc1)N(CCO)Cc1ccccc1 (centres undefined),0.4,8.7,.,.,.,.
CC1(C(=O)NCc2ccccc2)CN(S(C)(=O)=O)CC(=O)N1Cc1cccs1 (centres undefined),-1.2,.,.,.,.,.
Cc1ccc(S(=O)(=O)Nc2c(C)n(C)n(-c3ccccc3)c2=O)cc1C(=O)NCc1ccccn1,-0.5,-5.7,-9.7,2.7,83.6*,3.9
CC[C@@]1(C(=O)OC)N[C@H](CN(C)C(=O)Nc2ccc(OC)cc2)[C@@H]2C(=O)N(Cc3ccccc3)C(=O)[C@@H]21,-2.4,.,.,.,.,.
COc1cc(O)cc2cc3c(c(O)c12)C(=O)CC(C)(O)O3 (centres undefined),-1.0,44.5,-6.6,8.4,70.8*,.
O=C(Cc1cccc(C(F)(F)F)c1)NCC(c1ccco1)N1CCCCC1 (centres undefined),1.0,-2.6,-21.2,89.4*,-4.2,0.7
O=C1OCC=C1NNC(=O)c1cccnc1,-0.4,9.5,+,-4.8,-0.3,-2.5
COc1cc(NC(=O)COc2ccccc2[N+](=O)[O-])ccc1NC(=O)c1cccs1,-0.3,48.3,51.9*,73.8*,15.5,-2.0
Cc1ccccc1CNc1nnnn1C,0.5,3.9,-11.5,-5.6,-3.0,1.0
COc1ccc(NC(=O)CSc2nc(O)cc(=O)[nH]2)c(OC)c1,0.5,15.9,2.7,-3.9,95.6*,1.6
COc1ccc(C(=O)Nc2cccc(-c3cc4ccccc4oc3=O)c2)cc1[N+](=O)[O-],0.5,10.1,31.7*,75.2*[fluorescence artefact?],5.7,2.2
COc1cccc(CC(=O)Nc2ccc3c(c2)CCC3)c1,-0.2,-1.5,.,.,.,.
Cc1ccc(N2C(=O)c3n[nH]c(C)c3C2c2ccccn2)cc1 (centres undefined),-1.1,29.5,72.7*,-5.7,-3.1,3.5
Cc1cc(=O)oc2cc(NC(=O)Cc3ccccc3[N+](=O)[O-])ccc12,0.0,14.9,.,.,.,.
Cc1ccc(C(=O)O)cc1-c1ccc(/C=C2\SC(=O)N(CC(=O)Nc3ccccc3)C2=O)o1,0.1,84.9*,-66.2,33.8,5.7,13.1
Cc1csc(NC(=O)CSc2nnc(-c3ccncc3)n2C)n1,0.6,0.3,41.4*,6.2,4.4,2.0
COc1ccc(Oc2coc3c(CN(C)C)c(O)ccc3c2=O)cc1,-0.1,32.8,-9.3,-8.0,-4.3,4.1
O=C(NCCSCc1c(F)cccc1Cl)Nc1ccccc1,7.8*,-3.3,.,.,.,.
Cc1ccc(NC(=O)C2CCN(S(=O)(=O)c3ccccc3)CC2)cc1,0.0,-7.2,-11.0,-9.8,5.1,5.2
Cn1cc(S(=O)(=O)Nc2ccc3c(c2)OCCO3)cn1,0.4,3.8,-8.8,89.0*,1.6,-0.7
O=C(c1ccco1)N1CCN(Cc2nc(Cc3ccccc3)no2)CC1,-0.8,5.4,131.0*,4.0,4.2,6.4
SMILES,TbMetRS inhib,UBC9 SUMO inh,p47phox inh,14-3-3 Bad inh,eIF4E-4G inh,p97 ATPase inh
O=C(c1ccc(F)cc1)C(CCCCCC(CN1CCOCC1)C(=O)c1ccc(F)cc1)CN1CCOCC1 (centres undefined),.,-4.3,0.1,70.4*,2.1,-9.3
CCc1nc(N2CCN(C(=O)c3ccco3)CC2)c2oc3ccccc3c2n1,0.9,16.0,11.2,77.3*,1.5,0.9
CCc1nnc(NC(=O)CSc2nnc(-c3cc4ccccc4cc3O)n2CCOC)s1,-0.4,-3.5,-6.9,-15.9,4.6,17.0*
COc1cc(/C=C2\SC(=O)N(c3cccc(Cl)c3)C2=O)cc([N+](=O)[O-])c1O,-0.4,82.0*,-8.5,92.0*,61.3*,-4.7
CC(Oc1ccccc1)C(=O)Nc1cccc(-c2nc3ccccc3[nH]2)c1 (centres undefined),37.8*,21.3,-26.2,2.7,-9.4,2.8
CCS(=O)(=O)c1ccc(Sc2nncn2C)c([N+](=O)[O-])c1,-0.6,0.6,124.0*,-3.4,-1.4,8.4
Cc1cccc(C)c1NC(=O)N1C(C(=O)O)CSC1C(=O)O (centres undefined),0.1,4.4,66.7*,.,.,-4.1
Cc1cc(/C=N/Nc2ccc([N+](=O)[O-])cn2)c(C)n1-c1ccc(C(=O)O)cc1,-0.1,.,-50.2,66.1,34.5*,10.5
O=C(CNCC1CCCO1)Nc1ccccc1N1CCCCCC1 (centres undefined),-0.6,-3.7,-5.3,82.2*,15.4,-7.3
O=C(Nc1ccc(Cl)cc1)c1ccc(-n2cccn2)c([N+](=O)[O-])c1,1.8,-3.9,-9.0,5.0,4.1,2.1
COc1ccc(NC(=O)C(c2cc3ccccc3o2)n2c(=O)c(-c3cc4ccccc4[nH]3)nc3ccccc32)cc1 (centres undefined),0.0,.,.,.,.,.
CC(Oc1ccc(Br)cc1)C(=O)Nc1ccc(N2CCOCC2)cc1N1CCOCC1 (centres undefined),-0.3,.,.,.,.,.
O=C(O)c1ccc(Cl)c2c1C1C=CCC1C(c1ccccn1)N2 (centres undefined),.,32.9,40.2*,21.4,10.2,1.3
O=C(NCc1cccnc1)c1cc(C2CCCCN2C(=O)OCCF)on1 (centres undefined),-0.2,.,.,.,.,.
CSc1nc(Oc2ccc3ccccc3c2)c2sccc2n1,-0.1,-14.6,-7.0,-3.4,-13.2,-2.5
O=C1NC[C@@H](CCCCN2C[C@H](Cc3ccc(O)cc3)N(Cc3ccccc3)C(=O)C2=O)N(CCC2CCCCC2)C1=O,-0.5,.,.,.,.,.
Oc1ccccc1Nc1ncnc2c1oc1ccccc12,-0.6,7.6,1.6,73.5*,0.7,-1.2
Cc1csc(SCC(=O)Nc2ccccc2C)n1,-0.2,.,.,.,.,.
O=C(NCc1ccccc1)c1cc(C2COCCN2C(=O)C2CC2)on1 (centres undefined),-0.5,.,.,.,.,.
CC(C)CC(NC(=O)/C(=C/c1ccco1)NC(=O)c1ccc(Br)o1)C(=O)O (centres undefined),0.9,-7.1,.,.,.,.
Cc1cc(C(=O)O)ccc1-c1ccc(/C=C2\SC(=O)N(CC(=O)Nc3ccc4c(c3)OCO4)C2=O)o1,-0.5,81.6*,.,.,.,.
C/C(=N\NC(=O)Cc1cccn1C)c1ccco1,0.3,15.6,-3.6,-2.5,43.8*,4.9
Cc1ccc(C=C(C#N)C(=O)c2ccccc2)cc1,-1.3,.,.,.,.,.
CCc1nnc(NC(=O)CSc2nnc(-c3cc4ccccc4cc3O)n2CC)s1,0.4,18.1,2.9,8.8,-0.8,-0.1
